Experimental data reported in ChEMBL document CHEMBL3864177, “Dipeptidyl Nitroalkenes as Potent Reversible Inhibitors of Cysteine Proteases Rhodesain and Cruzain” (ACS Med Chem Lett, 2016).
Active and inactive are the calls of the source. The rule behind the calls is not given here.

Columns and labels:
[1] = target: Rhodesain (Trypanosoma brucei rhodesiense, UniProt Q95PM0); assay: Inhibition of Trypanosoma brucei rhodesiense rhodesain expressed in Pichia pastoris using Cbz-Phe-Arg-AMC as substrate after 15 to 30 mins by fluorescence spectrophotometric analysis
Chain of Rhodesain (Q95PM0 whole entry): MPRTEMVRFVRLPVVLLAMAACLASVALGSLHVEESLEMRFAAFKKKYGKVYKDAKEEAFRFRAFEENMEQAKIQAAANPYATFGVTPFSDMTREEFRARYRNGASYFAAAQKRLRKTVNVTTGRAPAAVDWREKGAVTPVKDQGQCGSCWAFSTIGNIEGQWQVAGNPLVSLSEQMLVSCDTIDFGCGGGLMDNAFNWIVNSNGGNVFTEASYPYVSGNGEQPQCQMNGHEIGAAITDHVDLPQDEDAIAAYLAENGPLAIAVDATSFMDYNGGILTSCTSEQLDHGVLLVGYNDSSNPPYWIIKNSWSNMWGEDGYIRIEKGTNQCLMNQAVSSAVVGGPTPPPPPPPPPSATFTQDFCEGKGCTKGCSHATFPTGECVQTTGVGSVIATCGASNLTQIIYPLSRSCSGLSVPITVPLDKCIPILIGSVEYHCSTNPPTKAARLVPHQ

[2] = target: Cruzipain (Trypanosoma cruzi, UniProt P25779); assay: Inhibition of Trypanosoma cruzi cruzain
Chain of Cruzipain (P25779 whole entry): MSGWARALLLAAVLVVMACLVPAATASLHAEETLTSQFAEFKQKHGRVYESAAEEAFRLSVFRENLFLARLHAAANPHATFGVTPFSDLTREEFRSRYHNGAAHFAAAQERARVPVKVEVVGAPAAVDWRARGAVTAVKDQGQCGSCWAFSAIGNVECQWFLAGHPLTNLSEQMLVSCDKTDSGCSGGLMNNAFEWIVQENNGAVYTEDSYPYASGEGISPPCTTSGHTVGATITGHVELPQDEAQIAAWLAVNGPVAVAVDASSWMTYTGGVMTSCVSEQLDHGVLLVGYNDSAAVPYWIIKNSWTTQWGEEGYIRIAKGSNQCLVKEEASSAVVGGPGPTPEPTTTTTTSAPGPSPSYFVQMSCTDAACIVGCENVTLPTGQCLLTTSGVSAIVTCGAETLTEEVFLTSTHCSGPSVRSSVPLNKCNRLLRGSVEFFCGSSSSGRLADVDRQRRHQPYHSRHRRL

[3] = target: T1, Cathepsin B (Homo sapiens, UniProt P07858); assay: Inhibition of human cathepsin B
[4] = target: T2, Procathepsin L (Homo sapiens, UniProt P07711); assay: Inhibition of human cathepsin L
Target sequence in this assay (P07711 whole entry): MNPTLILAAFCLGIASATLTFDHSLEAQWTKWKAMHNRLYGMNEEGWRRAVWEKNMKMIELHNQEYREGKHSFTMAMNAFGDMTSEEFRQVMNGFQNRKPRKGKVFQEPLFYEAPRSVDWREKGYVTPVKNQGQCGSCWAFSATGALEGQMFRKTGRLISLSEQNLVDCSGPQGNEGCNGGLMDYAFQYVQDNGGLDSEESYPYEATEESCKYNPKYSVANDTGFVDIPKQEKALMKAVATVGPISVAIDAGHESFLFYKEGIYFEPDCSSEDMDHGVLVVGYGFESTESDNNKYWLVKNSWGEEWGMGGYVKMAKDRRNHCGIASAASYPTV

[5] = test system: Trypanosoma brucei brucei; assay: Antitrypanosomal activity against Trypanosoma brucei brucei expressing BS449 after 24 hrs by ATPlite-luciferase reporter gene assay; format: functional
[6] = test system: Trypanosoma brucei brucei; assay: Antitrypanosomal activity against Trypanosoma brucei brucei expressing BS449 after 48 hrs by ATPlite-luciferase reporter gene assay; format: functional
[7] = test system: Trypanosoma brucei brucei; assay: Antitrypanosomal activity against Trypanosoma brucei brucei expressing BS449 after 72 hrs by ATPlite-luciferase reporter gene assay; format: functional
[8] = Stability of the compound in HMI-9 medium after 24 hrs; format: physicochemical
[9] = target: T2, Procathepsin L; assay: Reversible inhibition of human cathepsin L assessed as enzyme activity recovery at 0.1 to 5 times IC50 preincubated for 5 mins followed by substrate addition measured up to 1500 sec by dilution assay
Target sequence in this assay (P07711 114-333 limits assumed): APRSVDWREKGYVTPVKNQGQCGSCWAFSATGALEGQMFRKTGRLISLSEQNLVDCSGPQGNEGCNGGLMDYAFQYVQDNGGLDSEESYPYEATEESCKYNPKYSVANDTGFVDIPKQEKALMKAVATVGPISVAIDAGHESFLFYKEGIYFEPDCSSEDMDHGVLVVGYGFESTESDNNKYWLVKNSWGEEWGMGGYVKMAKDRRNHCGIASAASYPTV

[10] = target: Rhodesain (Trypanosoma brucei rhodesiense) (UniProt Q95PM0); assay: Binding affinity to Trypanosoma brucei rhodesiense 15N-labeled rhodesain expressed in Pichia pastoris at 1:1 molar ratio of protein:inhibitor incubated for 15 mins by 1H[…]TROSY-HSQC spectra analysis
Chain of Rhodesain (Trypanosoma brucei rhodesiense) (Q95PM0 1-450): as the sequence (Q95PM0 whole entry) above
Method in brief: (§1)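 15N-labelled rhodesain was mixed with inhibitor at 1:1 mol/mol, incubated 15 min, and a 1H–15N TROSY-HSQC spectrum was recorded. Inhibitor in DMSO-d6 was then added to reach a 1:3 protein/inhibitor ratio, incubated a further 7 min, and the spectrum was re-recorded.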

[11] = target: Rhodesain (Trypanosoma brucei rhodesiense) (UniProt Q95PM0); assay: Binding affinity to Trypanosoma brucei rhodesiense 15N-labeled rhodesain expressed in Pichia pastoris at 1:3 molar ratio of protein:inhibitor incubated for 22 mins by 1H[…]TROSY-HSQC spectra analysis; method in brief: as §1
[12] = target: Rhodesain (Trypanosoma brucei rhodesiense) (UniProt Q95PM0); assay: Reversible inhibition of Trypanosoma brucei rhodesiense rhodesain assessed as enzyme activity recovery preincubated for 5 mins followed by substrate addition measured after 30 mins by dialysis assay relative to control; design: scale not given: the % may be the effect or the level left
[13] = target: Rhodesain (Trypanosoma brucei rhodesiense) (UniProt Q95PM0); assay: Reversible inhibition of Trypanosoma brucei rhodesiense rhodesain assessed as enzyme activity recovery preincubated for 5 mins followed by substrate addition measured after 60 mins by dialysis assay relative to control; design: scale not given: the % may be the effect or the level left
[14] = target: Rhodesain (Trypanosoma brucei rhodesiense) (UniProt Q95PM0); assay: Reversible inhibition of Trypanosoma brucei rhodesiense rhodesain assessed as enzyme activity recovery preincubated for 5 mins followed by substrate addition measured after 90 mins by dialysis assay relative to control; design: scale not given: the % may be the effect or the level left
[15] = target: Rhodesain (Trypanosoma brucei rhodesiense) (UniProt Q95PM0); assay: Reversible inhibition of Trypanosoma brucei rhodesiense rhodesain assessed as enzyme activity recovery preincubated for 5 mins followed by substrate addition measured after 120 mins by dialysis assay relative to control; design: scale not given: the % may be the effect or the level left
[16] = target: T1, Cathepsin B; assay: Reversible inhibition of human cathepsin B assessed as enzyme activity recovery at 0.1 to 5 times IC50 preincubated for 5 mins followed by substrate addition measured up to 1500 sec by dilution assay

Structure (SMILES)	Ki [1] [nM]	Ki [2] [nM]	Ki [3] [nM]	Ki [4] [nM]	EC50 [5] [nM]	EC50 [6] [nM]	EC50 [7] [nM]	Stability [8]	reversible inhibition (enzyme activity recovery) [9]	Activity [10]	Activity [11]	Activity [12] [%]	Activity [13] [%]	Activity [14] [%]	Activity [15] [%]	inhibition [16]
O=C(N[C@@H](Cc1ccccc1)C(=O)N[C@H](/C=C/[N+](=O)[O-])CCc1ccccc1)OCc1ccccc1	4.2	11	34	19.6	1620	2100	3450	Unstable								
CC(C)C[C@@H](/C=C/[N+](=O)[O-])NC(=O)[C@H](Cc1ccccc1)NC(=O)OCc1ccccc1	6.5	16	68	30	990	1310	2060	Unstable	Active	Active	Active	16	24	29	47	
O=C(N[C@@H](Cc1ccccc1)C(=O)N[C@H](/C=C/[N+](=O)[O-])Cc1ccccc1)OCc1ccccc1	29	130	310	110												
N=C(NCCCCCCNC(=N)NC(=N)Nc1ccc(Cl)cc1)NC(=N)Nc1ccc(Cl)cc1 [CHLORHEXIDINE]					430	410	430									
C/C(=C\[C@H](C)NC(=O)[C@H](Cc1ccccc1)NC(=O)OCc1ccccc1)[N+](=O)[O-]	50		6300	280												
C/C(=C\[C@H](C)NC(=O)[C@H](CC(C)C)NC(=O)OCc1ccccc1)[N+](=O)[O-]	544		3200	2020												
C[C@@H](/C=C/[N+](=O)[O-])NC(=O)[C@H](Cc1ccccc1)NC(=O)OCc1ccccc1	0.49	0.44	8	11	5640	7170	10800	Unstable	Active							
CN1CCN(C(=O)N[C@@H](Cc2ccccc2)C(=O)N[C@H](/C=C/S(=O)(=O)c2ccccc2)CCc2ccccc2)CC1												0	2	0	3	
CC(C)C[C@H](NC(=O)OCc1ccccc1)C(=O)N[C@H](/C=C/[N+](=O)[O-])Cc1ccccc1	18	28	710	49					Active							
CC(C)C[C@H](NC(=O)OCc1ccccc1)C(=O)N[C@@H](C)/C=C/[N+](=O)[O-]	30	130	310	200												Active
CC(C)C[C@@H](/C=C/[N+](=O)[O-])NC(=O)[C@H](CC(C)C)NC(=O)OCc1ccccc1	18.4	25	210	46					Active			17	26	35	49	Active
CC(C)C[C@H](NC(=O)OCc1ccccc1)C(=O)N[C@H](/C=C/[N+](=O)[O-])CCc1ccccc1	14	17	72	27								22	46	76	110	
